In ChEMBL document CHEMBL4513216, “Probing the Open Global Health Chemical Diversity Library for Multistage-Active Starting Points for Next-Generation Antimalarials” (ACS Infect Dis, 2020):

Assay: Toxicity liver stage against HepG2, at 10uM
Format: cell-based
Design: test concentration 10 uM, cell line HepG2-A16-CD81EGFP
Settings: human, HepG2-A16-CD81EGFP cells; read-out: INHIBITION
Procedure, shortened: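 Uninfected HepG2-A16-CD81EGFP cells, 3 × 10^3 per well, 1536-well, plated on prespotted compound at 10 μM final, parasite-free screening media added to match infected plates; puromycin 10 μM positive, DMSO 0.5% negative; run in parallel with 48 h PbLuc assay at 37 °C, 5% CO2; viability by CellTiter-Glo luminescence, normalized to controls.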

Point of comparison: `COc1ccc(NC2CCc3c2[nH]c(=O)n(C2CCCCC2)c3=O)cc1` (stereo unspecified), cytotoxicity at 10 µM 2%. Against it:
- Cc1c(C(=O)O)sc2nc(Cc3ccccc3)nc(N)c12 — lower, -0.924%
- CSc1ncccc1C(=O)N1CCC2(CC1)OCCCC2O (stereo unspecified) — lower, -7.16%
- Cc1sc(CNS(N)(=O)=O)nc1-c1ccc(Cl)cc1 — lower, -7.45%
- O=C(NC1CCc2ccccc2C1)C1CCN(Cc2ccco2)CC1 (stereo unspecified) — lower, -0.339%
- Cc1cccc(CN2CCCCC23CCNC3)n1 (stereo unspecified) — lower, 1.49%
- CCCN1CCC(N2CCC(Cn3cc(C4CC4)nn3)CC2)CC1 — lower, -1.98%
- COCCC1(CNC(=O)Nc2ccc(-n3ccnn3)cc2)CCC1 — lower, -0.677%
- COc1cc2c(cc1CN1CCc3sccc3C1C)OCO2 (stereo unspecified) — higher, 7.01%
- CCn1c(CN(C)Cc2cnc(C)s2)nc2c(F)cccc21 — lower, -42%
- Cc1cc(-c2cnn(CCNC(=O)CCn3cccn3)c2C2CC2)on1 — lower, -4.66%
- CS(=O)(=O)N1CCc2c(cccc2NC(=O)Nc2ccccn2)C1 — lower, -6%
- Cc1cc(C)c(C(=O)N2CCN(c3ncccc3C#N)CC2)c(=O)[nH]1 — lower, -3.28%
- CN(CC(=O)N(C)C1CCCCC1)C1CCc2ccccc21 (stereo unspecified) — lower, -7.44%
- O=C(c1ccnc(C2CCNCC2)c1)N1CCCC1 — higher, 3.69%
- Cn1cc(C2CCCN2C(=O)CCCOCc2ccccc2)cn1 (stereo unspecified) — lower, -10.2%
- Cc1cc(-c2cnc(NCc3ccc4c(c3)OCO4)nc2C(C)C)on1 — lower, -1.23%
- Cn1cc(C(=O)N2CC[C@H](N3CCOCC3)[C@H](CCCO)C2)cn1 — lower, -158%
- CCn1cc(C(=O)NC2CCN(S(C)(=O)=O)CC2)c2ccccc21 — lower, 0.95%
- CN1[C@H](CO)C[C@H](CNCc2ccc(CO)o2)[C@@H]1c1ccccc1F — lower, -9.37%
- CCOCc1cncc2c1CCN(C(=O)c1cscn1)C2 — lower, -107%
- Cc1ccc(-c2ccc(CC3NCCN(C)C3=O)cc2)cc1 (stereo unspecified) — lower, -25%
- Fc1cnc(N2CCCn3c(nnc3Cn3cccc3)C2)nc1 — lower, -134%
- O=C(c1ccc2[nH]cnc2c1)N1CCCC1Cn1cccn1 (stereo unspecified) — lower, -10%
- Cc1nc2ccccn2c1CN1C[C@@H](CN2CCOCC2)[C@@H](CO)C1 — lower, 1.73%
- CC(CS(C)(=O)=O)N(C)C(=O)NCCCc1ccc(Cl)cc1 (stereo unspecified) — lower, 1.8%
- CS(=O)(=O)N1CCOCC2(CCN(c3cnccn3)CC2)C1 — lower, -107%
- CCc1nnc(NC(=O)Cc2c(C)nc(C)[nH]c2=O)s1 — lower, -14.4%
- COCCN1C(=O)CC[C@@H]2[C@H]1CCN2S(=O)(=O)c1cccs1 — lower, -87.2%
- COc1ccc(CCNC(=O)C2CCC(Cn3cnnn3)CC2)cc1 (stereo unspecified) — higher, 10.2%
- CC(=O)N1CCC2(CC1)CN(C(=O)c1cccnc1)c1ccc(F)cc12 — lower, -108%
- CC(NC(=O)NCC1(O)CCC1)c1ccc(OCC2CC2)c(F)c1 (stereo unspecified) — lower, -4.69%
- CC1N(C)C(=O)COC12CCN(C(=O)CCc1ccccc1)CC2 (stereo unspecified) — lower, 0.227%
- CCc1nc(CCNc2ncccc2C#N)sc1C — higher, 15.4%
- O=C(NC[C@]12COC[C@H]1CN(Cc1nccs1)C2)c1ccccc1 — lower, -11.8%
- CCc1ncc(C(=O)N2CCCC(c3nccn3CCOC)C2)cn1 (stereo unspecified) — lower, -0.262%
- Cc1ccc(-c2ncc(C(=O)NCCNc3ncccn3)s2)c(C)c1 — lower, -9.12%
- CCc1ncc2c(n1)CN(CC(=O)Nc1cccnc1)CC2 — lower, -1.1%
- COC1CN(C(=O)Cc2cccs2)CCC(=O)N(C)c2ccccc21 (stereo unspecified) — lower, -11.6%
- O=C(c1cnc2ccccc2c1)N1CCC2(CCN2c2ncccn2)C1 (stereo unspecified) — lower, -122%
- CCC(CNC(=O)Nc1cnn(CC)c1)N1CCc2ccccc2C1 (stereo unspecified) — higher, 4.72%
- Nc1nccnc1C(=O)NC1CCCN(Cc2c(F)cccc2F)C1 (stereo unspecified) — lower, -2.14%
- FC(F)(F)c1cc(C2CCCN(Cc3cccnc3)C2)n[nH]1 (stereo unspecified) — lower, -45.7%
- Cc1c(C(=O)N2CCC2)nnn1-c1ccc2ncccc2c1 — lower, -2.29%
- Cc1csc(C(=O)NCCN2CCC(c3cccs3)CC2)c1 — higher, 2.03%
- CCOc1ncccc1Cn1cc(-c2ccc(CO)o2)nn1 — lower, -1.91%
- c1ccc(CN2CCc3ncnc(C4CC4)c3CC2)cc1 — lower, -156%
- Cc1ccnc(C(NC(=O)c2ccc(O)nc2C)C2CC2)n1 (stereo unspecified) — lower, -5.3%
- CCOc1nc2cnccc2n(CC(=O)Nc2ccccc2OC)c1=O — lower, -15%
- CN(C)CCN1CCOCC2(CCCN(C(=O)c3cccc(O)c3)C2)C1 (stereo unspecified) — higher, 11.7%
- COc1cc(C(=O)N2CC[C@@H](NC(=O)c3ccccn3)[C@H](O)C2)ccn1 — lower, 0.894%
- C=Cc1ccc(C(=O)N2CCCC(Nc3ccc(F)c(F)c3)C2)cc1 (stereo unspecified) — lower, -9.03%
- Cc1c(COC(C)C)cccc1NC(=O)N1CCCC(CO)C1 (stereo unspecified) — lower, -5.44%
- O=C(NCC[S+]([O-])c1ccccc1)NCC(F)(F)F (stereo unspecified) — lower, -1.09%
- Cc1ccc(CNc2nc(O)cc(C3CC(=O)N(C)C3)n2)cc1 (stereo unspecified) — lower, -17.8%
- NC(=O)COc1ccc(CNCc2c(F)cccc2F)cc1 — lower, -5.03%
- CC(=O)N1CCC(Cc2cnc(-n3ccnc3)cn2)CC1 — lower, -38.8%
- O=C1CC[C@H]2CN(c3ncccc3F)CC[C@H]2N1CCc1ccccc1 — higher, 4.52%
- CCN(CC(F)(F)F)C(=O)C1CCCN(Cc2ccno2)C1 (stereo unspecified) — lower, -2.33%
- Cc1cc(C2CCC2)nc(N(C)Cc2cc(-c3ccccn3)no2)n1 — higher, 21.2%
- Cc1nccn1CCC1CCCCN1Cc1cccc(CCN)c1 (stereo unspecified) — lower, 0.106%
- CC1CCN(C(=O)c2cn(-c3cc(N4CCOCC4)ncn3)cn2)CC1 — lower, 1.75%
- O=C(CSc1ccc2c(c1)OCCO2)NS(=O)(=O)c1cc(F)ccc1F — lower, -3.47%
- Cn1nc(CNS(=O)(=O)Cc2ccccc2F)c2c1CCCC2 — lower, -0.0785%
- C[C@@H]1CN(Cc2cccnc2)C[C@]1(C)O — lower, -6.1%
- COc1ccc(CS(=O)(=O)CC(=O)NCC2CC2)cc1F — lower, -0.265%
- CC(=O)Nc1ccc(S(=O)(=O)N2CCOC(Cn3ccnc3)C2)cc1 (stereo unspecified) — lower, 0.166%
- Cn1cc(S(=O)(=O)NC(=O)C2(c3cccc(Cl)c3)CC2)cn1 — lower, -10%
- O=C(NCC1CC(=O)N(CCc2ccccc2)C1)c1ccon1 (stereo unspecified) — lower, -5.22%
- COc1cc(F)c(S(=O)(=O)N2CCN(C)Cc3ccccc32)cc1OC — higher, 3.84%
- Cc1nc(CN(C)C2CCCN(Cc3noc(C4CC4)n3)C2)oc1C (stereo unspecified) — lower, -2.34%
- COCCNC(=O)[C@H]1CC[C@@H]2[C@@H](CCN2S(C)(=O)=O)O1 — lower, -8.87%
- Cn1cc(C(=O)NCc2cn3c(n2)CN(Cc2ccncc2)CC3)cn1 — higher, 5.71%
- CCc1nc(CN2CCOC(Cn3nc(C)cc3C)C2)no1 (stereo unspecified) — higher, 4.36%
- CN(C)CCNC(=O)c1ccc(S(=O)(=O)N[C@@H]2CCNC2)cc1 — lower, -49.2%
- CCC(=O)N(CC(N)=O)Cc1cccc(Oc2ccccc2)c1 — higher, 9.66%
- Cc1cc(C)n(CC2CCCN2CCS(=O)(=O)c2ccccc2)n1 (stereo unspecified) — lower, -7.23%
- CCS(=O)(=O)N1CCN(CCn2cccn2)c2nc(C)ccc2C1 — higher, 9.88%
- CCc1nccn1C1CCCN(C(=O)c2cc3nc(C)ccc3o2)C1 (stereo unspecified) — lower, -15.5%
- Cc1cnc(C(=O)N2CCC3(CCN(Cc4ccccn4)C3=O)C2)cn1 (stereo unspecified) — lower, -140%
- Cc1ccsc1CN(C)C(=O)C1CCCN(C(N)=O)C1 (stereo unspecified) — higher, 5.09%
- O=C(c1ccno1)N1CCOC[C@H](Oc2ccccc2)C1 — lower, -5.25%
- O=c1[nH]nc(CNc2cncc(Br)c2)[nH]1 — lower, -1.23%
- O=C(c1ccc(N2CCCC2)nn1)N1CCCc2ccc(F)cc21 — lower, -1.7%
- COc1ccc(C(=O)CN(C2=NCCCCC2)c2ccccc2)cc1 — higher, 9.62%
- CC(=O)N1CCc2ncn(C)c2C1C(=O)N1CCCC1 (stereo unspecified) — lower, 1.9%
- CN1CCC(NC(=O)Nc2cnn(-c3ccccc3Cl)c2)CC1 — lower, -5.5%
- CN1CCN(Cc2cnc3n2CCN(Cc2cccnc2)CC3)CC1 — higher, 6.26%
- O=C(NCCO)C1CN(c2cncnc2)CCO1 (stereo unspecified) — lower, -29.9%
- Cc1nnc(-c2ccc(C(=O)Nc3ccnc(N(C)C)n3)cc2)o1 — lower, -1.01%
- CC1CN(C)c2ccccc2CN1C(=O)c1cc[nH]c(=O)c1 (stereo unspecified) — higher, 4.96%
- COc1ccnc(N2CCN(Cc3ncc(-c4ccccc4)o3)CC2)n1 — lower, -10.2%
- COc1ccc(-n2c(COC(C)C)n[nH]c2=O)cc1 — higher, 3.45%
- CN(Cc1ccc(F)cc1C#N)CC(F)(F)F — higher, 4.28%
- Cn1cc(CCN2CCOC(CNc3cccnn3)C2)cn1 (stereo unspecified) — higher, 2.11%
- c1cnc(N2CCC3(CCN(Cc4cccnc4)CC3)CC2)nc1 — lower, -88.4%
- CNC(=O)C(NC(=O)CCc1cccc(OC2CCCC2)c1)C(C)C (stereo unspecified) — higher, 10.9%
- Cc1nc2c(c(=O)n1C)CCN(Cc1cc3cc[nH]c3cn1)CC2 — lower, -9.56%
- COc1cccc(NC(=O)NCc2cnn(C)c2)c1 — lower, -1.59%
- COCCCNS(=O)(=O)c1cccc(CSC)c1 — higher, 11.9%
- CNC(=O)[C@@H]1C[C@@H](NC(=O)c2cn(C)nc2C)CN1Cc1sccc1C — lower, -5.58%
- Cc1cc(C[C@@H]2CCC[C@H]2NCc2ccccc2C)on1 — lower, -5.28%
- Cn1ccnc1CCNS(=O)(=O)c1ccc(Br)cc1 — higher, 3.32%
- O=C(c1cccnc1Oc1ccc(Cl)cc1)N1CC[C@@H](O)C1 — lower, -3.36%
- CCC(CC)C(=O)N1CCOC2(COCCN(CC(=O)NC)C2)C1 (stereo unspecified) — higher, 2.35%
- Cc1nc(CC(=O)N2CCn3c(nnc3C(C)C)C2)cs1 — lower, -12.3%
- CC(C)c1ncc(CN2CCC(O)(c3ccccc3F)CC2)cn1 — lower, -0.882%
- COCC(NC(=O)c1cnc(-c2ccncc2)nc1)c1ccnn1C (stereo unspecified) — lower, -13.1%
- O=C(CCOCc1ccccc1)NS(=O)(=O)N1CCOc2ccccc21 — higher, 9.15%
- CCNC(=O)c1ccc(NC2CCOC3(CCCC3)C2)nn1 (stereo unspecified) — lower, -5%
- NCC1Cc2cc(-c3cncc(C(=O)N4CCCCC4)n3)cc(F)c2O1 (stereo unspecified) — lower, -51.8%
